Assay results as given in ChEMBL document CHEMBL5724801, “EUbOPEN Chemogenomics Library - Multiplex” (2024).
Where “and” joins values, the source holds several entries; their conditions need not be identical. Identical values can stand only once.

System: U2OS
Experiment: Multiplex assay against U2OS
Assay type: toxicity, cell-based
Settings: human
How it was run: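 Imaging took place on a CQ1 microscope at 37°C and 5% CO2 once compound had been added to live cells stained at seeding with Hoechst33342, BioTracker Green Microtubule Cytoskeleton Dye, MitoTracker Red and Annexin V Alexa Fluor 680. CellPathfinder machine-learning gating classed cells as Hoechst high-intensity objects or normal cells, classed normal cells as having healthy, pyknosed or fragmented nuclei, and classed pyknosed cells as mitotic or apoptotic. Tubulin, mitochondrial-mass and membrane-permeability phenotypes are per cents of the healthy-nucleus cells.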

[1] = 12 h, 1 µM, compound concentration 1 uM
[2] = 12 h, 10 µM, compound concentration 10 uM
[3] = 24 h, 1 µM, compound concentration 1 uM
[4] = 24 h, 10 µM, compound concentration 10 uM
[5] = 48 h, 1 µM, compound concentration 1 uM
[6] = 48 h, 10 µM, compound concentration 10 uM

CN(C)C(=O)Cn1cc(-c2ccc(-c3nnc4ccccn34)cc2)cn1
Population Apoptotic (%) [1]: 90%
Population Fragmented Nuclei (%) [1]: 25% and 22%
Population Healthy Nuclei (%) [1]: 66% and 68%
Population Hoechst High Intensity Objects (%) [1]: 1% and 0%
Population Membrane Permeable-Phenotype (%) [1]: 6% and 3%
Population Mitochondria Different-Phenotype (%) [1]: 1% and 6%
Population Mitotic Cells (%) [1]: 9%
Population Normal (%) [1]: 98% and 99%
Population Pyknosed Nuclei (%) [1]: 8% and 9%
Population Tubulin-Different-Phenotype (%) [1]: 3% and 4%
Total Cell Count [1]: 251 and 123
Population Apoptotic (%) [2]: 95% and 90%
Population Fragmented Nuclei (%) [2]: 26% and 11%
Population Healthy Nuclei (%) [2]: 65% and 81%
Population Hoechst High Intensity Objects (%) [2]: 1%
Population Membrane Permeable-Phenotype (%) [2]: 4%
Population Mitochondria Different-Phenotype (%) [2]: 1% and 0%
Population Mitotic Cells (%) [2]: 4% and 10%
Population Normal (%) [2]: 98%
Population Pyknosed Nuclei (%) [2]: 7%
Population Tubulin-Different-Phenotype (%) [2]: 3%
Total Cell Count [2]: 298 and 140
Population Apoptotic (%) [3]: 94% and 100%
Population Fragmented Nuclei (%) [3]: 22% and 17%
Population Healthy Nuclei (%) [3]: 71% and 74%
Population Hoechst High Intensity Objects (%) [3]: 0%
Population Membrane Permeable-Phenotype (%) [3]: 4% and 7%
Population Mitochondria Different-Phenotype (%) [3]: 2% and 7%
Population Mitotic Cells (%) [3]: 5% and 0%
Population Normal (%) [3]: 99% and 100%
Population Pyknosed Nuclei (%) [3]: 5% and 8%
Population Tubulin-Different-Phenotype (%) [3]: 1% and 4%
Total Cell Count [3]: 315 and 131
Population Apoptotic (%) [4]: 86% and 87%
Population Fragmented Nuclei (%) [4]: 22% and 10%
Population Healthy Nuclei (%) [4]: 66% and 85%
Population Hoechst High Intensity Objects (%) [4]: 2% and 1%
Population Membrane Permeable-Phenotype (%) [4]: 4% and 7%
Population Mitochondria Different-Phenotype (%) [4]: 1%
Population Mitotic Cells (%) [4]: 13% and 12%
Population Normal (%) [4]: 97% and 98%
Population Pyknosed Nuclei (%) [4]: 11% and 4%
Population Tubulin-Different-Phenotype (%) [4]: 2% and 3%
Total Cell Count [4]: 333 and 180
Population Apoptotic (%) [5]: 87% and 93%
Population Fragmented Nuclei (%) [5]: 16% and 11%
Population Healthy Nuclei (%) [5]: 75% and 67%
Population Hoechst High Intensity Objects (%) [5]: 2%
Population Membrane Permeable-Phenotype (%) [5]: 4% and 7%
Population Mitochondria Different-Phenotype (%) [5]: 2% and 3%
Population Mitotic Cells (%) [5]: 12% and 6%
Population Normal (%) [5]: 97%
Population Pyknosed Nuclei (%) [5]: 7% and 20%
Population Tubulin-Different-Phenotype (%) [5]: 1% and 3%
Total Cell Count [5]: 426 and 158
Population Apoptotic (%) [6]: 95% and 85%
Population Fragmented Nuclei (%) [6]: 21% and 8%
Population Healthy Nuclei (%) [6]: 67% and 81%
Population Hoechst High Intensity Objects (%) [6]: 3% and 2%
Population Membrane Permeable-Phenotype (%) [6]: 8% and 6%
Population Mitochondria Different-Phenotype (%) [6]: 4% and 2%
Population Mitotic Cells (%) [6]: 4% and 14%
Population Normal (%) [6]: 96% and 97%
Population Pyknosed Nuclei (%) [6]: 11% and 9%
Population Tubulin-Different-Phenotype (%) [6]: 4% and 2%
Total Cell Count [6]: 418 and 284

CN1C[C@H](C(=O)N[C@]2(C)O[C@@]3(O)[C@@H]4CCCN4C(=O)[C@H](Cc4ccccc4)N3C2=O)C[C@@H]2c3cccc4[nH]cc(c34)C[C@H]21.CS(=O)(=O)O [DIHYDROERGOTAMINE MESYLATE]
Population Apoptotic (%) [1]: 82% and 84%
Population Fragmented Nuclei (%) [1]: 24% and 23%
Population Healthy Nuclei (%) [1]: 65% and 63%
Population Hoechst High Intensity Objects (%) [1]: 1%
Population Membrane Permeable-Phenotype (%) [1]: 6% and 14%
Population Mitochondria Different-Phenotype (%) [1]: 2% and 1%
Population Mitotic Cells (%) [1]: 17% and 15%
Population Normal (%) [1]: 98%
Population Pyknosed Nuclei (%) [1]: 10% and 13%
Population Tubulin-Different-Phenotype (%) [1]: 2% and 7%
Total Cell Count [1]: 233 and 101
Population Apoptotic (%) [2]: 71% and 100%
Population Fragmented Nuclei (%) [2]: 19%
Population Healthy Nuclei (%) [2]: 73% and 77%
Population Hoechst High Intensity Objects (%) [2]: 2% and 1%
Population Membrane Permeable-Phenotype (%) [2]: 5%
Population Mitochondria Different-Phenotype (%) [2]: 1% and 0%
Population Normal (%) [2]: 97% and 98%
Population Pyknosed Nuclei (%) [2]: 7% and 2%
Population Tubulin-Different-Phenotype (%) [2]: 3% and 0%
Total Cell Count [2]: 298 and 144
Population Apoptotic (%) [3]: 89% and 100%
Population Fragmented Nuclei (%) [3]: 23% and 21%
Population Healthy Nuclei (%) [3]: 67% and 65%
Population Hoechst High Intensity Objects (%) [3]: 0% and 1%
Population Membrane Permeable-Phenotype (%) [3]: 2% and 8%
Population Mitochondria Different-Phenotype (%) [3]: 0% and 2%
Population Mitotic Cells (%) [3]: 10% and 0%
Population Normal (%) [3]: 99% and 98%
Population Pyknosed Nuclei (%) [3]: 9% and 13%
Population Tubulin-Different-Phenotype (%) [3]: 2% and 4%
Total Cell Count [3]: 307 and 132
Population Apoptotic (%) [4]: 88% and 92%
Population Fragmented Nuclei (%) [4]: 18% and 16%
Population Healthy Nuclei (%) [4]: 73% and 75%
Population Hoechst High Intensity Objects (%) [4]: 1%
Population Membrane Permeable-Phenotype (%) [4]: 4%
Population Mitochondria Different-Phenotype (%) [4]: 2%
Population Mitotic Cells (%) [4]: 11% and 7%
Population Normal (%) [4]: 98%
Population Pyknosed Nuclei (%) [4]: 8%
Population Tubulin-Different-Phenotype (%) [4]: 2% and 1%
Total Cell Count [4]: 337 and 163
Population Apoptotic (%) [5]: 80% and 90%
Population Fragmented Nuclei (%) [5]: 14% and 11%
Population Healthy Nuclei (%) [5]: 78% and 76%
Population Hoechst High Intensity Objects (%) [5]: 2% and 1%
Population Membrane Permeable-Phenotype (%) [5]: 2% and 6%
Population Mitochondria Different-Phenotype (%) [5]: 2%
Population Mitotic Cells (%) [5]: 19% and 10%
Population Normal (%) [5]: 97% and 98%
Population Pyknosed Nuclei (%) [5]: 7% and 11%
Population Tubulin-Different-Phenotype (%) [5]: 1% and 4%
Total Cell Count [5]: 427 and 173
Population Apoptotic (%) [6]: 95% and 100%
Population Fragmented Nuclei (%) [6]: 14% and 19%
Population Healthy Nuclei (%) [6]: 75% and 72%
Population Hoechst High Intensity Objects (%) [6]: 3%
Population Membrane Permeable-Phenotype (%) [6]: 7% and 3%
Population Mitochondria Different-Phenotype (%) [6]: 3% and 1%
Population Mitotic Cells (%) [6]: 4% and 0%
Population Normal (%) [6]: 96%
Population Pyknosed Nuclei (%) [6]: 9% and 8%
Population Tubulin-Different-Phenotype (%) [6]: 3% and 2%
Total Cell Count [6]: 452 and 217
